According to ChEMBL document CHEMBL1121744, “Synthesis and antihypertensive activity of a series of 8-substituted 1-oxa-3,8-diazaspiro[4.5]decan-2-ones” (J Med Chem, 1981):
Several values for one entry are separate records, joined by “and”; a condition that tells them apart may be missing. Equal entries are not always repeated.

Experiments:
[1] = (§1) Distribution coefficient between 1-Octanol and phosphate buffer at pH7.4; format: physicochemical; conditions: 1-octanol/phosphate buffer, pH 7.4
Procedure, shortened: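 Octanol/buffer distribution measured at pH 7.4 in phosphate with sodium chloride. Either HPLC (0.004 M) or shake flask.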

Rattus norvegicus [2] = test: Antihypertensive activity as percentage fall in systolic blood pressure in spontaneously hypertensive rats after a period of 3 h for a dose of 50 mg/kg; format: functional, organism-based; parameters: dose 50 mg/kg; conditions: Artery
Procedure, shortened: (§2)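 Male Okamoto-Aoki SHR, trained, in groups of four matched for mean systolic pressure; one group per run received water vehicle. Oral dosing in water (0.1 mL per 10 g) on two consecutive mornings. After the day-2 dose, rats were restrained at 30.0 ± 1.0 °C. Systolic pressure was read by tail cuff (inflated to 300 mmHg, first pulse) at 1–4 h. % fall is versus the untreated control group, by 1-tail t test (p ≤ 0.05).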

Rattus norvegicus [3] = test: Antihypertensive activity as percentage fall in systolic blood pressure in spontaneously hypertensive rats after a period of 2 hr for a dose of 50 mg/kg; format: functional, organism-based; parameters: dose 50 mg/kg; conditions: Artery; procedure, shortened: as §2
Rattus norvegicus [4] = test: Antihypertensive activity as percentage fall in systolic blood pressure in spontaneously hypertensive rats after a period of 1 hr for a dose of 50 mg/kg po; format: functional, organism-based; parameters: dose 50 mg/kg; conditions: Artery; procedure, shortened: as §2
Rattus norvegicus [5] = test: Antihypertensive activity as percentage fall in systolic blood pressure in spontaneously hypertensive rats after a period of 4 hr for a dose of 50 mg/kg; format: functional, organism-based; parameters: dose 50 mg/kg; conditions: Artery; procedure, shortened: as §2
Rattus norvegicus [6] = test: Antihypertensive activity as percentage fall in systolic blood pressure in spontaneously hypertensive rats after a period of 1 hr for a dose of 50 mg/kg; format: functional, Artery; procedure, shortened: as §2
Rattus norvegicus [7] = test: The antihypertensive activity as percentage fall in systolic blood pressure in spontaneously hypertensive rats after a period of 1 hr for a dose of 50 mg/kg po
Rattus norvegicus [8] = test: The antihypertensive activity as percentage fall in systolic blood pressure in spontaneously hypertensive rats after a period of 3 hr for a dose of 50 mg/kg po
Rattus norvegicus [9] = test: The antihypertensive activity as percentage fall in systolic blood pressure in spontaneously hypertensive rats after a period of 4 hr for a dose of 50 mg/kg po
Rattus norvegicus [10] = test: The antihypertensive activity as percentage fall in systolic blood pressure in spontaneously hypertensive rats after a period of 2 hr for a dose of 50 mg/kg po
Rattus norvegicus [11] = test: Percentage fall in systolic blood pressure in spontaneously hypertensive rats after 2 hr following 50 mg/kg p.o.; format: functional, Artery; conditions: route oral; procedure, shortened: as §2
Rattus norvegicus [12] = test: Percentage fall in systolic blood pressure in spontaneously hypertensive rats after 3 h following 50 mg/kg p.o.; format: functional, Artery; conditions: route oral; procedure, shortened: as §2
[13] = as §1; format: physicochemical; conditions: 1-octanol/phosphate buffer, pH 7.4; remark: listed apart in the source

SMILES	logD [1]	Decrease in blood pressure (Rattus norvegicus [2])	Decrease in blood pressure (Rattus norvegicus [3])	Decrease in blood pressure (Rattus norvegicus [4])	Decrease in blood pressure (Rattus norvegicus [5])	Decrease in blood pressure (Rattus norvegicus [6]) [%]	also measured
O=C1OC2(CCN(CCc3c[nH]c4ccccc34)CC2)CN1Cc1ccccc1	2.91	Not significant	Not significant	Not significant	Not significant	–	–
O=C1NC(c2ccccc2)C2(CCN(CCc3c[nH]c4ccccc34)CC2)O1 (stereo not given)	2.61	Not significant	Not significant	Not significant	Not significant	–	–
CCCN1CC2(CCN(CC(O)COc3ccccc3OC)CC2)OC1=O (stereo not given)	–	Not significant	Not significant	Not significant	Not significant	–	–
O=C1OC2(CCN(CC(O)C3COc4ccccc4O3)CC2)CN1CCc1ccccc1 (stereo not given)	2.79	Not significant	Not significant	–	Not significant	14	–
O=C1NC(c2ccccc2)C2(CCN(CC(O)C3COc4ccccc4O3)CC2)O1 (stereo not given)	2.41	Not significant	Not significant	Not significant	Not significant	–	–
O=C1OC2(CCN(CCc3c[nH]c4ccccc34)CC2)CN1CCc1ccccc1	2.95	Not significant	Not significant	Not significant	Not significant	–	–
CCCCN1CC2(CCN(CC(O)COc3ccccc3OC)CC2)OC1=O (stereo not given)	–	Not significant	Not significant	Not significant	Not significant	–	–
COc1ccccc1OCC(O)CN1CCC2(CC1)CN(C(C)C)C(=O)O2 (stereo not given)	–	Not significant	Not significant	Not significant	Not significant	–	–
CCN1CC2(CCN(CC(O)COc3ccccc3OC)CC2)OC1=O (stereo not given)	–	Not significant	Not significant	–	Not significant	11	–
CCC1N(C)C(=O)OC12CCN(CCc1c[nH]c3ccccc13)CC2 (stereo not given)	2.14	Not significant	Not significant	Not significant	Not significant	–	–
CCC1NC(=O)OC12CCN(CC(O)C1COc3ccccc3O1)CC2 (stereo not given)	–	–	–	–	–	–	Decrease in blood pressure (Rattus norvegicus [7]): 47%; Decrease in blood pressure (Rattus norvegicus [8]): 32%; Decrease in blood pressure (Rattus norvegicus [9]): 40%; Decrease in blood pressure (Rattus norvegicus [10]): 43%
CCCN1CC2(CCN(CC(O)C3COc4ccccc4O3)CC2)OC1=O (stereo not given)	–	Not significant	Not significant	Not significant	Not significant	–	–
CCC1CN(CCc2c[nH]c3ccccc23)CCC12CNC(=O)O2 (stereo not given)	2.01	Not significant	–	–	Not significant	16	Decrease in blood pressure (Rattus norvegicus [11]): 19%
O=C1OC2(CCN(CC(O)C3COc4ccccc4O3)CC2)CN1c1ccccc1 (stereo not given)	–	Not significant	Not significant	–	Not significant	16	–
COCCN1CC2(CCN(CCc3c[nH]c4ccccc34)CC2)OC1=O	–	Not significant	Not significant	–	Not significant	21	–
CC1NC(=O)OC12CCN(CCc1c[nH]c3ccccc13)CC2 (stereo not given)	1.43	Not significant	Not significant	–	Not significant	18	–

SMILES	logD [1]	Decrease in blood pressure (Rattus norvegicus [2])	Decrease in blood pressure (Rattus norvegicus [3])	Decrease in blood pressure (Rattus norvegicus [4])	Decrease in blood pressure (Rattus norvegicus [5])	Decrease in blood pressure (Rattus norvegicus [6]) [%]	also measured
COc1ccccc1OCC(O)CN1CCC2(CC1)CNC(=O)O2 (stereo not given)	0.69	Not significant	Not significant	Not significant	Not significant	–	–
O=C1NC(Cc2ccccc2)C2(CCN(CC(O)C3COc4ccccc4O3)CC2)O1 (stereo not given)	2.41	Not significant	Not significant	Not significant	Not significant	–	–
CC(C)CC1NC(=O)OC12CCN(CCc1c[nH]c3ccccc13)CC2 (stereo not given)	–	–	–	–	Not significant	27	Decrease in blood pressure (Rattus norvegicus [12]): 22%
COc1ccccc1OC[C@H](O)CN1CCC2(CC1)CN(C)C(=O)O2	–	Not significant	–	–	Not significant	10	Decrease in blood pressure (Rattus norvegicus [11]): 5%
CCCCN1CC2(CCN(CCc3c[nH]c4ccccc34)CC2)OC1=O	–	Not significant	Not significant	Not significant	Not significant	–	–
COc1ccccc1OCC(O)CN1CCC2(CC1)CN(Cc1ccccc1)C(=O)O2 (stereo not given)	–	Not significant	Not significant	Not significant	Not significant	–	logD [13]: 2.19
CCCC1NC(=O)OC12CCN(CCc1c[nH]c3ccccc13)CC2 (stereo not given)	2.31	–	–	–	Not significant	36	Decrease in blood pressure (Rattus norvegicus [11]): 12%; Decrease in blood pressure (Rattus norvegicus [12]): 16%
COc1ccccc1OCC(O)CN1CCC2(CC1)CN(CCc1ccccc1)C(=O)O2 (stereo not given)	–	Not significant	Not significant	Not significant	Not significant	–	–
CCCN1CC2(CCN(CCc3c[nH]c4ccccc34)CC2)OC1=O	2.36	Not significant	Not significant	–	Not significant	14	–
CCC1NC(=O)OC12CC[N+](C)(CCc1c[nH]c3ccccc13)CC2.[I-] (stereo not given)	–	Not significant	Not significant	–	Not significant	20	–
COc1ccccc1OC[C@@H](O)CN1CCC2(CC1)CN(C)C(=O)O2	–	–	–	–	–	25	Decrease in blood pressure (Rattus norvegicus [11]; 50 mg/kg): 16% and 13%; Decrease in blood pressure (Rattus norvegicus [12]): 10%
O=C1OC2(CCN(CC(O)C3COc4ccccc4O3)CC2)CN1Cc1ccccc1 (stereo not given)	–	Not significant	Not significant	Not significant	Not significant	–	–
CC(C)C1NC(=O)OC12CCN(CCc1c[nH]c3ccccc13)CC2 (stereo not given)	–	Not significant	–	–	Not significant	26	Decrease in blood pressure (Rattus norvegicus [11]): 17%
CCCCC1NC(=O)OC12CCN(CCc1c[nH]c3ccccc13)CC2 (stereo not given)	–	–	–	–	Not significant	24	Decrease in blood pressure (Rattus norvegicus [11]): 14%; Decrease in blood pressure (Rattus norvegicus [12]): 15%
CCCCN1CC2(CCN(CC(O)C3COc4ccccc4O3)CC2)OC1=O (stereo not given)	–	Not significant	Not significant	Not significant	Not significant	–	–
CCCC1CN(CCc2c[nH]c3ccccc23)CCC12CNC(=O)O2 (stereo not given)	2.42	Not significant	Not significant	–	Not significant	21	–
